Test results as given in paper PMC4755300 (European journal of medicinal chemistry, 2015).

What was measured:
[1] = target: human σ1 receptors in MCF7σ1 cells (Homo sapiens, UniProt Q99720); test: Flow cytometry displacement of fluorescent tracers 5 or 6 in MCF7σ1 cells; format: binding; details: for effect on fluorescent signal by tracers 5 and 6 (100 nM): MCF7σ1 cells, masking compound at 10 µM; for concentration at which the cellular fluorescence signal reaches a plateau: MCF7 cell lines, 45 and 75 min incubation, flow cytometry
[2] = system: MCF7wt cells; test: Flow cytometry of fluorescent tracers 5 or 6 in MCF7wt cells; format: cell-based, human; details: masking compound at 10 µM
Method in brief: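 Parental MCF7 cells were grown in high-glucose DMEM with 10% FBS and 1% penicillin-streptomycin at 37 °C. […] Cells were washed twice in PBS, detached 10 min at 37 °C, pelleted and resuspended in PBS. Flow cytometry used a 530 nm band pass filter, 50,000 events per analysis.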

[3] = target: σ1 receptor (Cavia porcellus, UniProt Q60492); test: σ1 receptor radioligand competition binding; parameters: species or system guinea pig; details: for σ1 versus σ2 receptor selectivity: ratio of σ2 and σ1 Ki
[4] = Fluorescence spectroscopy; format: physicochemical; details: with respect to quinine sulfate
Method in brief: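 Excitation and emission spectra were recorded on the free base in EtOH (per table footnote) or in CHCl3. Fluorescence quantum yield was calculated relative to quinine sulfate.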

[5] = target: T1, σ2 receptor (Rattus norvegicus, UniProt Q5U3Y7); test: σ2 receptor radioligand competition binding, [3H]-DTG with 1 µM
T1 sequence (Q5U3Y7 1-176): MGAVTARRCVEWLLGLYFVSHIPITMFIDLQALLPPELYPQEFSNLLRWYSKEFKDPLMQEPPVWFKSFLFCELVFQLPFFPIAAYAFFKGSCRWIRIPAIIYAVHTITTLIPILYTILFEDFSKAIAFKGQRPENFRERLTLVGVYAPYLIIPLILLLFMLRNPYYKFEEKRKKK

[6] = system: ARPE19 cells; test: MTT cell viability assay, paraquat toxicity in ARPE19 cells; format: cell-based, human; details: 1 mM paraquat, 24 h
[7] = system: ARPE19 cells; test: Confocal imaging of ARPE19 cells labeled with compound 9; format: cell-based, human; details: PB190 100 µM pretreatment 40 min
Method in brief: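 ARPE19 cells were grown in DMEM with 10% FBS and 1% penicillin-streptomycin under 5% CO2. Treatment and imaging were done in HBSS. Control wells were pretreated with PB190 100 µM for 40 min. Cells then received test compound 0.5 µM for 40 min and were rinsed twice in HBSS. Laser confocal imaging used a 60X oil objective, excitation 408 nm and emission detection 525 nm.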

Chain of σ1 receptor (Q60492 whole entry): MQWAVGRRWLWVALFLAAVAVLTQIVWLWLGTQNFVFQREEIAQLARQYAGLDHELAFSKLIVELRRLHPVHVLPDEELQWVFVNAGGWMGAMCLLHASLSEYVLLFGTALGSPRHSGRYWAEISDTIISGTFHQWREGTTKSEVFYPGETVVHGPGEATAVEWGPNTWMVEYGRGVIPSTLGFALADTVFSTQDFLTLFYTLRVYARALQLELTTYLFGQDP
Chain of human σ1 receptors in MCF7σ1 cells (Q99720 whole entry): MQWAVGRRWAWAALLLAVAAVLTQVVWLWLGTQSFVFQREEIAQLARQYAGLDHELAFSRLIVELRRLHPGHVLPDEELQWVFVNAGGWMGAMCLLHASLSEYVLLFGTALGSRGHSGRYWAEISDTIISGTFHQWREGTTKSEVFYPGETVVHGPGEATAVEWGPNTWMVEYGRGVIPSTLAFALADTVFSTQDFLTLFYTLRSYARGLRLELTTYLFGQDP

CC(C)=CCN1CC[C@]2(C)c3cc(O)ccc3C[C@H]1[C@H]2C [(+)-Pentazocine, reference compound]
effect on fluorescent signal by tracers 5 and 6 (100 nM) [1]: strongly decreased
effect on fluorescent signal by tracers 5 or 6 (100 nM) [2]: no change

CC1CCN(CCCCC2CCCc3cc(OCCCCCCN4C(=O)c5ccc(N(C)C)cc5C4=O)ccc32)CC1 (stereo not drawn) [Compound 5, 5-(Dimethylamino)-2-(6-((5-(4-(4-methylpiperidin-1-yl)butyl)-5,6,7,8-tetrahydronaphthalen-2-yl)oxy)hexyl)isoindoline-1,3-dione]
σ1 versus σ2 receptor selectivity [3]: 10 fold
concentration at which the cellular fluorescence signal reaches a plateau [1]: 100 nM
QY CHCl3 (fluorescence quantum yield) [4]: 0.5
QY EtOH (fluorescence quantum yield) [4]: 0.02

CC1CCN(CCCCc2cccc3cc(OCCCCCCN4C(=O)c5ccc(N(C)C)cc5C4=O)ccc23)CC1 [Compound 6, 5-(Dimethylamino)-2-{6-[(5-(4-(4-methylpiperidin-1-yl)butyl)naphthalen-2-yl)oxy]hexyl}isoindole-1,3-dione]
σ1 versus σ2 receptor selectivity [3]: 10 fold
decrease of σ2 affinity in comparison to the lead compound ([5]; 6 vs PB212): 2.5 fold
concentration at which the cellular fluorescence signal reaches a plateau [1]: 100 nM
QY CHCl3 (fluorescence quantum yield) [4]: 0.4
QY EtOH (fluorescence quantum yield) [4]: 0.02

CN(C)c1ccc2c(c1)C(=O)N(CCCCCCOc1cccc3c1CCCC3CCC(=O)N1CCN(C3CCCCC3)CC1)C2=O (stereo not drawn) [Compound 9, 2-(6-((5-(3-(4-Cyclohexylpiperazin-1-yl)-3-oxopropyl)-5,6,7,8-tetrahydronaphthalen-1-yl)oxy)hexyl)-5-(dimethylamino) isoindole-1,3-dione]
Ki [3]: 13.1 ± 5.02 nM
σ1 versus σ2 receptor selectivity [3]: 3 fold
Ki [5]: 38.4 ± 10.9 nM
σ2 receptor affinity higher than that of the lead compound ([5]; 9 vs 1): 5 fold
QY CHCl3 (fluorescence quantum yield) [4]: 0.4
QY EtOH (fluorescence quantum yield) [4]: 0.02
cytoprotection against paraquat-mediated toxicity (MTT viability) [6]: protects against such toxicity

COc1cc2c(cc1OC)CN(CCCN1CCc3c(OC)cccc3C1=O)CC2 [Compound 10, 2-(3-(6,7-dimethoxy-3,4-dihydroisoquinolin-2(1H)-yl)propyl)-5-methoxy-3,4-dihydroisoquinolin-1(2H)-one, reference compound]
effect on fluorescent signal by tracers 5 and 6 (100 nM) [1]: only slightly decreased
effect on fluorescent signal by tracers 5 or 6 (100 nM) [2]: no change

COc1ccc2c(c1)CCCC2CCCCN1CCC(C)CC1 (stereo not drawn) [PB190, 4-methyl-1-[4-(6-methoxy-1,2,3,4-tetrahydronaphthalen-1-yl)butyl]piperidine]
effect on labeling by compound 9 when cells prelabeled [7]: Lower intensity of labeling
